Screening results (PubChem BioAssay)
An excerpt weighted towards active compounds, which were near 2.7% of everything screened.
PAFAH1B3 inh – PAFAH1B3 (human) inhibition; Q15102; recombinant PAFAH1B3, FP-rhodamine probe, fluorescence polarization; inhibition, % at 3.39 µM; hit rate 0.28% among 340,000; AID 492972;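 active = inhibition above the screen-wide average of all tested compounds plus 3 SD, cut at about 25% in these data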
Target sequence (Q15102 whole entry, looked up): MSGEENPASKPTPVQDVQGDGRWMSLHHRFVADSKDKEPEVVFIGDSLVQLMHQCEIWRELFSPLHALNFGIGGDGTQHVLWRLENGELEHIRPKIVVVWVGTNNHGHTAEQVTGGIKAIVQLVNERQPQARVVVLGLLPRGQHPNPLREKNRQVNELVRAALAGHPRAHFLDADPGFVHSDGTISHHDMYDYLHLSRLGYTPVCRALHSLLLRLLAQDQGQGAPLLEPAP
PAFAH1B2 inh – blocks human PAF acetylhydrolase 1b catalytic subunit 2; P68402; inhibition, % at 3.39 µM; recombinant PAFAH1B2, FP-rhodamine activity probe, fluorescence polarization; AID 492953; hit rate 1.2% among 340,000;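 active = inhibition above the mean of all tested compounds plus 3 SD, cut at about 24% in these data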
Target sequence (P68402 whole entry, looked up): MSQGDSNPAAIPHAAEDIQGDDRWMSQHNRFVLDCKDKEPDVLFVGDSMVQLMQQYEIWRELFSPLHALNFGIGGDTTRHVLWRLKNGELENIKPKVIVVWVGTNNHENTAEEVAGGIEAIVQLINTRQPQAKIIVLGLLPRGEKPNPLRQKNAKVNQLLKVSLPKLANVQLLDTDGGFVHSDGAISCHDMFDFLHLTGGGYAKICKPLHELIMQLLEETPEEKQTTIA
PAFAH2 FP inh – inhibitors of human PAFAH2; Q99487; recombinant PAFAH2, FP-rhodamine activity probe, fluorescence polarization; inhibition, % at 3.39 µM; hit rate 0.99% among 340,000; AID 492956;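 active = inhibition above the mean over all tested compounds plus 3 SD, cut at about 30% in these data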;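 also: inhibitors block probe labeling of enzyme so polarization drops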
ARFGAP1 inh – inhibitors of rat ARFGAP1; Arfgap1-stimulated ARF1 GTP hydrolysis, GDP FP detection; AID 651572; inhibition, % at 16.5 µM; Q62848; hit rate 0.26% among 360,000;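 active = inhibition above a per-plate limit, mean inhibition of low control wells plus 3 SD, cut at about 25% in these data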
Target sequence (Q62848 1-136 limits assumed): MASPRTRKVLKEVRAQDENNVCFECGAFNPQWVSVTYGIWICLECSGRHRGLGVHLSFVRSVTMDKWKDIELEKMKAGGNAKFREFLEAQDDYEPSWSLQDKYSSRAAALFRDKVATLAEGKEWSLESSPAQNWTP
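system = rat Arfgap1 catalytic domain, aa 1-136 | technique = FP, GDP Alexa 633 tracer displaced from anti-GDP antibody, 620/688 nm | compound = one concentration, 16.5 µM, DMSO 1.26% | medium = HEPES-based buffer, pH 7.5 | timing = compound-enzyme preincubation 20 min, reaction 120 min, detection 60 min, 25 °C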
ASAP1 inh – blocks human ASAP1-stimulated Arf1 GTP hydrolysis | AID 624377 | GDP FP detection | hit rate 0.19% among 360,000 | inhibition, % at 16.5 µM; in the data active = inhibition above about 25%
pPAFAH FP inh – pPAFAH (human) enzyme inhibition; Q13093; recombinant pPAFAH, FP-rhodamine probe fluorescence polarization; inhibition, % at 3.39 µM; hit rate 1.5% among 330,000;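 active = inhibition above the mean inhibition across the screen plus 3 SD, cut at about 25% in these data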;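 also: inhibitors block binding of the rhodamine activity-based probe so polarization drops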
pPAFAH confirm – confirmation of human plasma PAF acetylhydrolase (pPAFAH) inhibitors; hit rate 72% among 2,300; shares compounds with pPAFAH FP inh; recombinant pPAFAH, FP-Rh probe fluorescence polarization; inhibition, % at 3.39 µM;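 active = mean inhibition of the triplicate above the hit cutoff set for the earlier primary screen, cut at about 25% in these data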
Numbers stand for hits; ! = a repeat was not active.

COC(=O)c1ccccc1-c1c2ccc(=N)cc-2oc2cc(N)ccc12 was read as PAFAH1B3 inh 149, PAFAH1B2 inh 134, PAFAH2 FP inh 148, ARFGAP1 inh inactive, ASAP1 inh inactive, pPAFAH FP inh 126 and pPAFAH confirm 132.
C=CCN=C1NC(c2ccc(C(F)(F)F)cc2)C(C(=O)OC)=C(C)N1C (stereo not drawn) was read as ARFGAP1 inh inactive and ASAP1 inh inactive.
`COc1ccc(CCn2c(O)cc3nn(-c4nc5ccccc5s4)c(=O)c-3c2C)cc1` gave PAFAH1B3 inh inactive, PAFAH1B2 inh inactive, PAFAH2 FP inh inactive, ARFGAP1 inh inactive, ASAP1 inh inactive, pPAFAH FP inh 56 and pPAFAH confirm 44.
`Cn1nccc1C(=O)Nc1ccc(Cl)cc1` gave PAFAH1B3 inh inactive, PAFAH1B2 inh inactive, PAFAH2 FP inh inactive, ARFGAP1 inh inactive, ASAP1 inh inactive and pPAFAH FP inh inactive.
CCOc1ccc(NC(=S)NC(=O)/C=C/c2ccc(C)cc2)c([N+](=O)[O-])c1 was read as PAFAH1B3 inh inactive, PAFAH1B2 inh inactive, PAFAH2 FP inh inactive, ARFGAP1 inh inactive, ASAP1 inh inactive, pPAFAH FP inh 38.2 and pPAFAH confirm inactive.
For O=C(CSc1nnc(-c2ccco2)c(-c2ccco2)n1)c1ccccc1 the results were PAFAH1B3 inh inactive, PAFAH1B2 inh inactive, PAFAH2 FP inh 33.1, ARFGAP1 inh inactive, ASAP1 inh inactive, pPAFAH FP inh 53.5 and pPAFAH confirm inactive.
Screening CCc1c(C)sc(NC(=O)CC#N)c1C#N returned PAFAH1B3 inh inactive, PAFAH1B2 inh inactive, PAFAH2 FP inh inactive, pPAFAH FP inh 35 and pPAFAH confirm inactive.
For CC(=O)Nc1ccc(NC(=O)CSc2nnc(-c3ccco3)o2)cc1 the results were PAFAH1B3 inh inactive, PAFAH1B2 inh inactive, PAFAH2 FP inh inactive, ARFGAP1 inh inactive, ASAP1 inh inactive and pPAFAH FP inh inactive.
For CC(=O)c1ccc(NC(=O)CSc2nnc(-c3ccco3)c(-c3ccco3)n2)cc1 the results were PAFAH1B3 inh inactive, PAFAH1B2 inh inactive, PAFAH2 FP inh inactive, ARFGAP1 inh inactive, ASAP1 inh inactive, pPAFAH FP inh 46.4 and pPAFAH confirm inactive.
CCOC(=O)C1=C(C)NC(C)=C(C(=O)OCC)C1C(=O)OCC(=O)NC(C)c1ccccc1 (stereo not drawn) was read as PAFAH1B3 inh inactive, PAFAH1B2 inh inactive, PAFAH2 FP inh inactive, ARFGAP1 inh inactive and ASAP1 inh inactive.
Screening COc1ccc(S(=O)(=O)NCc2cccnc2)cc1OC returned PAFAH1B3 inh inactive, PAFAH1B2 inh inactive, PAFAH2 FP inh inactive, ARFGAP1 inh inactive, ASAP1 inh inactive and pPAFAH FP inh inactive.
Screening CC1CCCN(c2cccc3c2S(=O)(=O)N([C@H](C)c2ccccc2)C[C@@H](COCc2ccccc2)O3)C1 (stereo partly drawn) returned ARFGAP1 inh inactive and ASAP1 inh inactive.
Cc1cc(C)nc(N/N=C/C2=C(N3CCOCC3)C(=C\c3ccc(Cl)cc3)/CC2)n1 was read as PAFAH1B3 inh inactive, PAFAH1B2 inh inactive, PAFAH2 FP inh inactive, ARFGAP1 inh inactive, ASAP1 inh inactive, pPAFAH FP inh 62.4 and pPAFAH confirm 98.1.
O=C(O)c1ccc(CN(c2ccccc2)S(=O)(=O)c2ccccc2)cc1 was read as PAFAH1B3 inh inactive, PAFAH1B2 inh inactive, PAFAH2 FP inh inactive, ARFGAP1 inh inactive, ASAP1 inh inactive and pPAFAH FP inh inactive.
Screening Cc1occc1C(=O)NC(C)C12CC3CC(CC(C3)C1)C2 (stereo not drawn) returned PAFAH1B3 inh inactive, PAFAH1B2 inh inactive, PAFAH2 FP inh inactive, ARFGAP1 inh inactive, ASAP1 inh inactive and pPAFAH FP inh inactive.
O=C(CSc1nc2nn(-c3ccccc3)c(=O)c-2c2n1CCCCC2)c1ccc(O)c(O)c1 was read as PAFAH1B3 inh 28.7, PAFAH1B2 inh inactive, PAFAH2 FP inh 85.4, pPAFAH FP inh 71.0 and pPAFAH confirm 85.6.
Nc1cc(-c2nn[nH]n2)ccc1F was read as PAFAH1B3 inh inactive, PAFAH1B2 inh inactive, PAFAH2 FP inh inactive, ARFGAP1 inh inactive, ASAP1 inh inactive, pPAFAH FP inh 42.6 and pPAFAH confirm inactive.
CC(=O)c1ccc2noc(-c3ccc(Cl)cc3)c2c1 was read as PAFAH1B3 inh inactive, PAFAH1B2 inh inactive, PAFAH2 FP inh inactive, ARFGAP1 inh inactive, ASAP1 inh inactive and pPAFAH FP inh inactive.
`CCN(CC)c1ccc(/C=C(\C#N)C(N)=O)cc1` gave PAFAH1B3 inh inactive, PAFAH1B2 inh inactive, PAFAH2 FP inh inactive, ARFGAP1 inh inactive and ASAP1 inh inactive.
COc1ccc(-c2cc(=O)oc3c(O)c(O)ccc23)cc1 was read as PAFAH1B3 inh inactive, PAFAH1B2 inh inactive, PAFAH2 FP inh inactive, ARFGAP1 inh inactive, ASAP1 inh inactive, pPAFAH FP inh 43 and pPAFAH confirm 80.
For Cc1ccnc(NCc2ccccc2O)c1 the results were PAFAH1B3 inh inactive, PAFAH1B2 inh inactive, PAFAH2 FP inh inactive, ARFGAP1 inh inactive, ASAP1 inh inactive, pPAFAH FP inh 41 and pPAFAH confirm inactive.
For CCNC(=O)N1C[C@H]2CON(C)[C@H]2C[C@H]1c1ccc(N2CCCCC2)cc1 the results were ARFGAP1 inh inactive and ASAP1 inh inactive.
For C=CCNc1cccc2c1S(=O)(=O)N[C@@H](Cc1ccccc1)CO2 the results were ARFGAP1 inh inactive and ASAP1 inh inactive.
`CCOC(=O)C1=CCN(S(=O)(=O)c2ccc(Br)cc2)C1c1cccc(F)c1` (stereo not drawn) gave ARFGAP1 inh inactive and ASAP1 inh inactive.
Screening Nc1ccc(N2CCN(C(=O)c3ccco3)CC2)cc1 returned PAFAH1B3 inh inactive, PAFAH1B2 inh inactive, PAFAH2 FP inh inactive, ARFGAP1 inh inactive, ASAP1 inh inactive, pPAFAH FP inh 37 and pPAFAH confirm inactive.
For N=C1C(c2ccccc2)=C(O)CN1c1cccc(S(=O)(=O)N2CCOCC2)c1 the results were PAFAH1B3 inh inactive, PAFAH1B2 inh inactive, PAFAH2 FP inh inactive, ARFGAP1 inh inactive, ASAP1 inh inactive, pPAFAH FP inh 44 and pPAFAH confirm inactive.
Screening C=CCN(CC=C)C[C@@H]1CSCCS(=O)(=O)N1 returned ARFGAP1 inh inactive and ASAP1 inh inactive.
Screening Cc1ccc(N=Cc2cccc(O)c2O)c(C)c1 returned PAFAH1B3 inh inactive, PAFAH1B2 inh inactive, PAFAH2 FP inh inactive, ARFGAP1 inh inactive, ASAP1 inh inactive, pPAFAH FP inh 37.0 and pPAFAH confirm inactive.
Screening CCC(C)N(C(=O)COC(=O)c1cc([N+](=O)[O-])ccc1N1CCOCC1)C1CCS(=O)(=O)C1 (stereo not drawn) returned PAFAH1B3 inh inactive, PAFAH1B2 inh inactive, PAFAH2 FP inh inactive, ARFGAP1 inh inactive, ASAP1 inh inactive, pPAFAH FP inh 40 and pPAFAH confirm inactive.
For CC(=NNc1cc(C)c2cc(C)ccc2n1)c1ccccn1 the results were ARFGAP1 inh inactive and ASAP1 inh inactive.
O=S(=O)(NCCc1ccncc1)c1ccc(Br)cc1 was read as PAFAH1B3 inh inactive, PAFAH1B2 inh inactive, PAFAH2 FP inh inactive, ARFGAP1 inh inactive, ASAP1 inh inactive and pPAFAH FP inh inactive.
Screening O=C(O)c1ccc(N/N=C/c2ccc(-c3ccccc3Cl)o2)cc1 returned PAFAH1B3 inh inactive, PAFAH1B2 inh inactive, PAFAH2 FP inh inactive, ARFGAP1 inh inactive, ASAP1 inh inactive, pPAFAH FP inh 45.5 and pPAFAH confirm inactive.
